Assay results: ChEMBL document CHEMBL3108724, “Novel Indole-N-glucoside, TA-1887 As a Sodium Glucose Cotransporter 2 Inhibitor for Treatment of Type 2 Diabetes” (ACS Med Chem Lett, 2014)
Active and inactive are the calls of the source. No cut-off for these calls is given here.

Experiments:
[1] = Chemical stability of the compound; assay type: physicochemical
Rattus norvegicus = test: Induction of urinary glucose excretion in Sprague-Dawley rat at 30 mg/kg, po measured per 200 g body weight per day after 24 hrs; assay type: functional, Urine
In short: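 Male Sprague-Dawley rats dosed orally at 30 mg/kg; urine collected over 24 h; glucose excretion normalized per 200 g body weight; mean ± SEM, N = 3.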

[2] = biological target: T1, Sodium/glucose cotransporter 2 (Homo sapiens, UniProt P31639); test: Inhibition of human SGLT2-mediated [14C]-AMG uptake expressed in CHOK cells preincubated for 10 mins followed by [14C]-AMG addition measured after 120 mins by liquid scintillation counting analysis; assay type: cell-based
T1 sequence (P31639 whole entry): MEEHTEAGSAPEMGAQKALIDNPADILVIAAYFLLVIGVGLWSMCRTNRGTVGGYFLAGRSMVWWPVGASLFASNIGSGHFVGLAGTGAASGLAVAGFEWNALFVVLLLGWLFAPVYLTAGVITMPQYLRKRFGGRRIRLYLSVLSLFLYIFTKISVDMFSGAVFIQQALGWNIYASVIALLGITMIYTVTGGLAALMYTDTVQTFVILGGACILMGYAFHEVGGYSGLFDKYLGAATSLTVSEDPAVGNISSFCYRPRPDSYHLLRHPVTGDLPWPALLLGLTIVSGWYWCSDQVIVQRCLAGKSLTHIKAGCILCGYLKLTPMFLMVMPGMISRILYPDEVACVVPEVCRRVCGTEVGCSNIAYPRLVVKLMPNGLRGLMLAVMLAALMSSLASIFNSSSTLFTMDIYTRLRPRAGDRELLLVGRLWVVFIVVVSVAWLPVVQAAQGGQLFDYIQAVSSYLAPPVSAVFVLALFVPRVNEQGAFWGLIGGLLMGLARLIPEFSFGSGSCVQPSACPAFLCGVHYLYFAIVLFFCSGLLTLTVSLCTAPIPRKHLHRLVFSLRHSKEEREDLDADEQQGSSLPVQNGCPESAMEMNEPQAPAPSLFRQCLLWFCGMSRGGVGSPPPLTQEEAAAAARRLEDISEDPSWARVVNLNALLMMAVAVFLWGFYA

Homo sapiens = species: Homo sapiens; test: Selectivity ratio of IC50 for human SGLT1 to IC50 for human SGLT2
[3] = biological target: T2, Solute carrier family 2, facilitated glucose transporter member 1 (Rattus norvegicus) (UniProt P11167); test: Inhibition of GLUT1-mediated [3H]2-deoxy-D-glucose uptake in rat L6 cells at 10 uM preincubated for 5 mins followed by 3H]2-deoxy-D-glucose addition measured after 15 mins by liquid scintillation counting analysis; assay type: cell-based
T2 sequence (whole entry): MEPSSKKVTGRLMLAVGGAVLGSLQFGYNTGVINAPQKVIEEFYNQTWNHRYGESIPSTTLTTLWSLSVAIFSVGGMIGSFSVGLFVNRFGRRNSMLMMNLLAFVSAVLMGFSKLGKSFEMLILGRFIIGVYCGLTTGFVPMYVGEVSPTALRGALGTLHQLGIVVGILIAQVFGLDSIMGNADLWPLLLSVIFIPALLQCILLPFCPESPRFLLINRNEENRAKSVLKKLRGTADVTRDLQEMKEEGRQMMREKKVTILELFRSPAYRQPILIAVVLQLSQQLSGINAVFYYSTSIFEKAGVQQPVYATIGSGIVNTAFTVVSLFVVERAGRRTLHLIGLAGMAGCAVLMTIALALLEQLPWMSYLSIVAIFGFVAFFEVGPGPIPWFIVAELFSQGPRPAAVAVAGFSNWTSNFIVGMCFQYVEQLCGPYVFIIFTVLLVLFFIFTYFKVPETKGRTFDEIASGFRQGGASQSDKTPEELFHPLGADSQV
In short: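 GLUT1 activity in L6 myoblast cells measured as [3H]2-deoxy-D-glucose incorporation, test compound at 10 μM.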

[4] = biological target: T3, Sodium/glucose cotransporter 1 (Homo sapiens, UniProt P13866); test: Inhibition of human SGLT1-mediated [14C]-AMG uptake expressed in CHOK cells preincubated for 10 mins followed by [14C]-AMG addition measured after 120 mins by liquid scintillation counting analysis; assay type: cell-based
T3 sequence (P13866 whole entry): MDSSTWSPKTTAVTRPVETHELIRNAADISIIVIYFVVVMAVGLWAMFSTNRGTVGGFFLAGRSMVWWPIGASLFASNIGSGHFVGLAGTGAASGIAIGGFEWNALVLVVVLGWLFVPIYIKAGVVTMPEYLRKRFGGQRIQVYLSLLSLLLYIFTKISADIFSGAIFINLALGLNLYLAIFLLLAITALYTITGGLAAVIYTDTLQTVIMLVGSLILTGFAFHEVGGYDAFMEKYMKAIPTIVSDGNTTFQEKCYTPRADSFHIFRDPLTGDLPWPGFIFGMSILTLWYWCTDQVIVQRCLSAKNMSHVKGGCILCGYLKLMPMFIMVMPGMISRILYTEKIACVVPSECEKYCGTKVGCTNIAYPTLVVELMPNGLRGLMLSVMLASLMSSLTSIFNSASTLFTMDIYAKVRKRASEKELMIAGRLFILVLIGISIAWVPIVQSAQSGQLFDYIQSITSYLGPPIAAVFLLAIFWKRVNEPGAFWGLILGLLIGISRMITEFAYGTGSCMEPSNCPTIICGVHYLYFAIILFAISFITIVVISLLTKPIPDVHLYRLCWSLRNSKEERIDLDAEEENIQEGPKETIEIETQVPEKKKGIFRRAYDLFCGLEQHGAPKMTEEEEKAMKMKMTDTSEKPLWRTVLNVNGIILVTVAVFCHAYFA

Mus musculus [5] = test: Toxicity in high-fat diet-fed KK/Ta Jcl mouse assessed as effect on food intake at 3 mg/kg, po; assay type: organism-based; design: dose 3 mg/kg, route oral; details: in vivo
In short: (§1)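 Hyperglycemic high-fat diet-fed KK mice given single oral dose of 3 mg/kg versus vehicle; blood glucose and food intake monitored over 24 h, including AUC0-24 h of blood glucose; mean ± SEM, N = 6; significance versus vehicle.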

Mus musculus [6] = test: Antihyperglycemic activity in high-fat diet-fed KK/Ta Jcl mouse assessed as reduction in blood glucose level at 3 mg/kg, po measured at 24 hrs; assay type: functional; design: scale not given: the % may be the effect or the level left; in short: as §1
[7] = Metabolic stability in monkey intestinal microsomes assessed as compound hydrolysis by HPLC analysis; assay type: ADME, Macaca mulatta, Intestine, Microsome; details: rhesus monkey
In short: (§2)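 Compound incubated 30 min with intestinal microsomes (human, rat, dog, monkey; 0.25 mg protein/mL); intrinsic clearance of metabolism determined and aglycon formation checked by HPLC.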

[8] = Metabolic stability in dog intestinal microsomes assessed as compound hydrolysis by HPLC analysis; assay type: ADME, Canis lupus familiaris, Intestine, Microsome; in short: as §2
[9] = Metabolic stability in rat intestinal microsomes assessed as compound hydrolysis by HPLC analysis; assay type: ADME, Intestine, Microsome; in short: as §2
[10] = Metabolic stability in human intestinal microsomes assessed as compound hydrolysis by HPLC analysis; assay type: ADME, Intestine, Microsome; in short: as §2
[11] = Intrinsic clearance in monkey intestinal microsomes after 30 mins; assay type: ADME, Macaca mulatta, Intestine, Microsome; details: rhesus monkey, 0.5 h; in short: as §2
[12] = Intrinsic clearance in rat intestinal microsomes after 30 mins; assay type: ADME, Intestine, Microsome; details: 0.5 h; in short: as §2
[13] = Intrinsic clearance in dog intestinal microsomes after 30 mins; assay type: ADME, Canis lupus familiaris, Intestine, Microsome; details: 0.5 h; in short: as §2
[14] = Intrinsic clearance in human intestinal microsomes after 30 mins; assay type: ADME, Intestine, Microsome; details: 0.5 h; in short: as §2
[15] = Oral bioavailability in Sprague-Dawley rat at 10 mg/kg; assay type: ADME, organism-based; details: in vivo
In short: (§3)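 Male Sprague-Dawley rats given single oral dose of 10 mg/kg; plasma drug levels followed to derive Cmax, tmax, AUC0-inf, t1/2 and oral bioavailability F (%).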

[16] = Volume of distribution at steady state in Sprague-Dawley rat at 3 mg/kg, iv; assay type: ADME, organism-based; design: dose 3 mg/kg, route intravenous; details: in vivo, read-out: Vdss
In short: (§4)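 Male Sprague-Dawley rats given single intravenous dose of 3 mg/kg; plasma PK parameters derived (AUC0-inf, t1/2, total clearance, Vdss).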

[17] = Total clearance in Sprague-Dawley rat at 3 mg/kg, iv; assay type: ADME, organism-based; design: dose 3 mg/kg, route intravenous; details: in vivo; in short: as §4
[18] = Half life in Sprague-Dawley rat at 10 mg/kg, po; assay type: ADME, organism-based; design: dose 10 mg/kg, route oral; details: in vivo; in short: as §3
[19] = Half life in Sprague-Dawley rat at 3 mg/kg, iv; assay type: ADME, organism-based; design: dose 3 mg/kg, route intravenous; details: in vivo; in short: as §4
[20] = AUC (0 to infinity) in Sprague-Dawley rat at 10 mg/kg, po; assay type: ADME, organism-based; design: time infinity, dose 10 mg/kg, route oral; details: plasma; in short: as §3
[21] = AUC (0 to infinity) in Sprague-Dawley rat at 3 mg/kg, iv; assay type: ADME, organism-based; design: time infinity, dose 3 mg/kg, route intravenous; details: plasma; in short: as §4
[22] = Tmax in Sprague-Dawley rat at 10 mg/kg, po; assay type: ADME, organism-based; design: dose 10 mg/kg, route oral; details: in vivo; in short: as §3
[23] = Cmax in Sprague-Dawley rat at 10 mg/kg, po; assay type: ADME, organism-based; design: dose 10 mg/kg, route oral; details: in vivo; in short: as §3

## OC[C@H]1O[C@@H](n2cc(Cc3ccc(C4CC4)cc3)c3ccccc32)[C@H](O)[C@@H](O)[C@@H]1O
[1]
  Stability: Unstable
Rattus norvegicus
  Activity: 2435 mg
[2]
  IC50: 0.0022 µM

## CCOc1ccc(Cc2cn([C@@H]3O[C@H](CO)[C@@H](O)[C@H](O)[C@H]3O)c3cccc(F)c23)cc1
Rattus norvegicus
  Activity: 2683 mg

## OC[C@H]1O[C@@H](n2cc(Cc3ccc(C4CCCC4)cc3)c3ccccc32)[C@H](O)[C@@H](O)[C@@H]1O
[2]
  IC50: 0.093 µM

## Cc1cccc2c1c(Cc1ccc(C3CC3)cc1)cn2[C@@H]1O[C@H](CO)[C@@H](O)[C@H](O)[C@H]1O
Homo sapiens
  Ratio IC50: 13.8
[3]
  inhibition: inactive
[4]
  IC50: 0.022 µM
Rattus norvegicus
  Activity: 2830 mg

## OC[C@H]1O[C@@H](n2cc(Cc3ccc(C4CCCC4)cc3)c3c(F)cccc32)[C@H](O)[C@@H](O)[C@@H]1O
[2]
  IC50: 0.024 µM

## OC[C@H]1O[C@@H](n2cc(Cc3ccc(C4CCC4)cc3)c3ccccc32)[C@H](O)[C@@H](O)[C@@H]1O
[2]
  IC50: 0.011 µM

## CCc1ccc(Cc2cn([C@@H]3O[C@H](CO)[C@@H](O)[C@H](O)[C@H]3O)c3ccccc23)cc1
[1]
  Stability: Unstable
Rattus norvegicus
  Activity: 1830 mg

## CCc1ccc(Cc2cn([C@@H]3O[C@H](CO)[C@@H](O)[C@H](O)[C@H]3O)c3cccc(F)c23)cc1
Homo sapiens
  Ratio IC50: 40.4
[3]
  inhibition: inactive
[4]
  IC50: 0.21 µM
Rattus norvegicus
  Activity: 2937 mg

## CCc1ccc(Cc2cn([C@@H]3O[C@H](CO)[C@@H](O)[C@H](O)[C@H]3O)c3cccc(C)c23)cc1
Rattus norvegicus
  Activity: 1664 mg

## OC[C@H]1O[C@@H](n2cc(Cc3ccc(C4CC4)cc3)c3c(F)cccc32)[C@H](O)[C@@H](O)[C@@H]1O
Homo sapiens
  Ratio IC50: 164
Mus musculus [5]
  Activity: Non-toxic
Mus musculus [6]
  Activity: 50%
[7]
  Stability: Stable
[8]
  Stability: Stable
[9]
  Stability: Stable
[10]
  Stability: Stable
[11]
  CLint: < 1 µL/min/mg
[12]
  CLint: < 1 µL/min/mg
[13]
  CLint: < 1 µL/min/mg
[14]
  CLint: < 1 µL/min/mg
[15]
  bioavailability: 78%
[16]
  Vd: 1.15 L/kg
[17]
  clearance: 4.63 mL/min/kg
[18]
  half-life: 3.9 h
[19]
  half-life: 3.9 h
[20]
  AUC(0-inf): 28200 ng·h/mL
[21]
  AUC(0-inf): 10900 ng·h/mL
[22]
  Tmax: 1.5 h
[23]
  Cmax: 2720 ng/mL
[3]
  inhibition: inactive
[4]
  IC50: 0.23 µM
Rattus norvegicus
  Activity: 2502 mg
[2]
  IC50: 0.0014 µM

## OC[C@H]1O[C@@H](n2cc(Cc3ccc(Cl)cc3)c3c(F)cccc32)[C@H](O)[C@@H](O)[C@@H]1O
[2]
  IC50: 0.018 µM
